According to article PMC4767718 (Drugs in R&D, 2015):
Where two headings read alike, the source gives them in different places.

Columns and labels:
[1] = acidic pH / acidic solution; cited from earlier work
advanced solid tumors = assay: Tumor response by RECIST version 1.1; type: in vivo, human
How it was run: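 RECIST 1.1 response assessed at baseline, end of cycles 2, 4 and 6, then every 3 cycles (9 weeks) until progression. Oral dosing 40 mg twice daily on days 3–9 of cycles 1–2 (escalation to 50 mg allowed in cycle 2). Afterwards, 40 or 50 mg twice daily on days 1–7 of 21-day cycles.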

[2] = type: in vivo, human; conditions: single 50 mg ECT; for half-life: human, plasma, oral, 50 mg, Mean t½ (SD)
How it was run: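 Randomized two-way crossover on day 1 of cycles 1 and 2. Fasted arm: ~10 h overnight fast. Fed arm: high-fat meal (54 g fat, 1036 calories) ~30 min predose, ≥75 % eaten. Tablet taken with 240 mL water, then no food for 4 h. Non-compartmental parameters. Ratio 90 % CIs from ANOVA on log data (patient random effect).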

[3] = dose range of 5–200 mg/day; earlier trials, no reference given; cited from earlier work
[4] = Safety: drug-related adverse events graded by NCI-CTCAE version 3.0; type: in vivo, human
How it was run: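 Adverse events monitored throughout and graded by NCI-CTCAE v3.0, alongside regular hematology, clinical chemistry, vital signs and ECOG status. Single oral dose on day 1 of cycles 1–2. Then 40 mg twice daily on days 3–9 (50 mg allowed in cycle 2), followed by 14-day rest. Afterwards, 40 or 50 mg twice daily on days 1–7 of 21-day cycles.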

[5] = cited from earlier work
[6] = 24 patients, during the first two cycles
[7] = N = 24, all alisertib treatments

COc1cc(Nc2ncc3c(n2)-c2ccc(Cl)cc2C(c2c(F)cccc2OC)=NC3)ccc1C(=O)O [Alisertib]
Solubility [1]: reduced
Patients with best response of stable disease (advanced solid tumors; 24 patients evaluable, alisertib 40 to 50 mg twice daily): 50%
Patients with stable disease lasting more than 3 months (advanced solid tumors; of 12 patients with stable disease): seven
half-life ([2]; fasted state, n = 11): 16.7 h
half-life ([2]; fed state, n = 14): 14.9 h
AUCtlast geometric mean ratio, fed versus fasted (90 % CI) [2]: 1.04 (0.80–1.34)
Cmax geometric mean ratio, fed versus fasted (90 % CI) [2]: 0.84 (0.66–1.06)
Decrease in geometric mean Cmax after high-fat meal compared with fasted [2]: 16%
AUCinf geometric mean ratio, fed versus fasted (90 % CI) ([2]; n = 11): 0.94 (0.68–1.32)
AUCinf geometric mean ratio, fed versus fasted (90 % CI) ([2]; n = 11, listed as alisertib): 0.94
Geometric mean Cmax under fed conditions as % of that under fasted conditions ([2]; 90 % CI 66–106): 84%
Geometric mean AUCinf under fed conditions as % of that under fasted conditions ([2]; 90 % CI 68–132 %): 94%
Pharmacokinetics, dose linearity [3]: linear
Discontinuation of treatment due to AEs ([4]; 24 patients): No patient discontinued treatment due to AEs
Patients reporting at least one drug-related AE ([4]; 24 patients): 96%
Patients with AEs considered serious and related to alisertib ([4]; 24 patients): 13%
Patients with drug-related grade 3/4 leukopenia ([4]; 24 patients): 38%
Patients with drug-related grade 3/4 neutropenia ([4]; 24 patients): 50%
Patients with drug-related grade 3/4 thrombocytopenia ([4]; 24 patients): 21%
Patients with drug-related grade 3 or higher AEs ([4]; 24 patients): 67%
Patients with drug-related alopecia ([4]; 24 patients, any grade): 50%
Patients with drug-related diarrhea ([4]; 24 patients, any grade): 25%
Patients with drug-related fatigue ([4]; 24 patients, any grade): 21%
Patients with drug-related nausea ([4]; 24 patients, any grade): 21%
Serious related grade 3/4 febrile neutropenia [4, 6]: 2 n
Serious related grade 3 neutropenia [4, 6]: 1 n
Drug-related AST increased, all grades [4, 7]: 3 (13) n (%)
Drug-related AST increased, grade ≥3 [4, 7]: 0 n (%)
Drug-related alopecia, all grades [4, 7]: 12 (50) n (%)
Drug-related alopecia, grade ≥3 [4, 7]: 0 n (%)
Drug-related anemia, all grades [4, 7]: 7 (29) n (%)
Drug-related anemia, grade ≥3 [4, 7]: 3 (13) n (%)
Drug-related anorexia, all grades [4, 7]: 4 (17) n (%)
Drug-related anorexia, grade ≥3 [4, 7]: 0 n (%)
Drug-related diarrhea, all grades [4, 7]: 6 (25) n (%)
Drug-related diarrhea, grade ≥3 [4, 7]: 1 (4) n (%)
Drug-related fatigue, all grades [4, 7]: 5 (21) n (%)
Drug-related fatigue, grade ≥3 [4, 7]: 1 (4) n (%)
Drug-related febrile neutropenia, all grades [4, 7]: 2 (8) n (%)
Drug-related febrile neutropenia, grade ≥3 [4, 7]: 2 (8) n (%)
Drug-related leukopenia, all grades [4, 7]: 13 (54) n (%)
Drug-related leukopenia, grade ≥3 [4, 7]: 9 (38) n (%)
Drug-related nausea, all grades [4, 7]: 5 (21) n (%)
Drug-related nausea, grade ≥3 [4, 7]: 0 n (%)
Drug-related neutropenia, all grades [4, 7]: 17 (71) n (%)
Drug-related neutropenia, grade ≥3 [4, 7]: 12 (50) n (%)
Drug-related stomatitis, all grades [4, 7]: 4 (17) n (%)
Drug-related stomatitis, grade ≥3 [4, 7]: 0 n (%)
Drug-related thrombocytopenia, all grades [4, 7]: 7 (29) n (%)
Drug-related thrombocytopenia, grade ≥3 [4, 7]: 5 (21) n (%)

CS(=O)(=O)CCNCc1ccc(-c2ccc3ncnc(Nc4ccc(OCc5cccc(F)c5)c(Cl)c4)c3c2)o1 [Lapatinib]
AUC increase when administered with food ([5]; low-fat meal): approximately three

Cc1nc(Nc2ncc(C(=O)Nc3c(C)cccc3Cl)s2)cc(N2CCN(CCO)CC2)n1 [dasatinib]
Increase in the mean AUC after a high-fat meal ([5]; 100 mg dose following a high-fat meal (30 min)): 14%

C#Cc1cccc(Nc2ncnc3cc(OCCOC)c(OCCOC)cc23)c1 [erlotinib]
Change of systemic exposure under fed compared with fasted conditions ([5]; single-dose crossover study): approximately doubled

COc1cc2ncnc(Nc3ccc(F)c(Cl)c3)c2cc1OCCCN1CCOCC1 [gefitinib]
Effect of food on systemic exposure [5]: unaffected by food
